Measurements taken from ChEMBL document CHEMBL3580565, “Synthesis and Biological Evaluation of Cyclopentaquinoline Derivatives as Nonsteroidal Glucocorticoid Receptor Antagonists” (J Med Chem, 2015).

Key:
Progesterone receptor = biological target: T1, Progesterone receptor (Homo sapiens, UniProt P06401); experiment: Displacement of [3H]-progesterone from cytosolic fraction of human recombinant progesterone-B receptor by scintillation counting analysis
T1 sequence (P06401 whole entry): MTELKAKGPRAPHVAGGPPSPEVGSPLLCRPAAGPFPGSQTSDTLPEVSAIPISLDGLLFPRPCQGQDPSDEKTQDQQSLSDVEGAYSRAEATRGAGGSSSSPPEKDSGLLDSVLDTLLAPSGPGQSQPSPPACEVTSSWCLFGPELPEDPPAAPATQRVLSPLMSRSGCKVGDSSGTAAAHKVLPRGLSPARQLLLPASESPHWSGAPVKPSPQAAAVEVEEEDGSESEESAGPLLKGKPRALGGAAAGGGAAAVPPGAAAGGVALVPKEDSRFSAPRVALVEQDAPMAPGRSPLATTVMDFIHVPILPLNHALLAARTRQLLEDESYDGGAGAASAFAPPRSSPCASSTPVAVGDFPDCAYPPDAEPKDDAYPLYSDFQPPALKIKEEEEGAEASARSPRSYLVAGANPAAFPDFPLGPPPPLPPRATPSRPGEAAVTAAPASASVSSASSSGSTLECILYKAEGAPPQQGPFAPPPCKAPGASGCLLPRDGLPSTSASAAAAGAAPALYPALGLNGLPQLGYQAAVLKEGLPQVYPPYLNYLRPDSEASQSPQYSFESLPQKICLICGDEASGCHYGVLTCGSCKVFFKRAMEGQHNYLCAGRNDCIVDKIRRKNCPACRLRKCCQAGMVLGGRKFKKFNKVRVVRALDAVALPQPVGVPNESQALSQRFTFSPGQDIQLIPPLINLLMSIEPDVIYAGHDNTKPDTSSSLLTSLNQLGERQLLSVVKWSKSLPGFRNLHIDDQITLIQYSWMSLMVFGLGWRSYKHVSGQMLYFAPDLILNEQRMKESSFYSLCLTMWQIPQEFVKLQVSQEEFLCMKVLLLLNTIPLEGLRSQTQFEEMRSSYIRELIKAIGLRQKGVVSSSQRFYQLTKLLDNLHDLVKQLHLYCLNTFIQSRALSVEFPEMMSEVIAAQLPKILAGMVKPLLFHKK

Androgen receptor = biological target: T2, Androgen receptor (Homo sapiens, UniProt P10275); experiment: Displacement of [3H]methyltrienolone from cytosolic fraction of androgen receptor in human […] cells after 24 hrs by scintillation counting analysis; assay type: cell-based
T2 sequence (P10275 whole entry): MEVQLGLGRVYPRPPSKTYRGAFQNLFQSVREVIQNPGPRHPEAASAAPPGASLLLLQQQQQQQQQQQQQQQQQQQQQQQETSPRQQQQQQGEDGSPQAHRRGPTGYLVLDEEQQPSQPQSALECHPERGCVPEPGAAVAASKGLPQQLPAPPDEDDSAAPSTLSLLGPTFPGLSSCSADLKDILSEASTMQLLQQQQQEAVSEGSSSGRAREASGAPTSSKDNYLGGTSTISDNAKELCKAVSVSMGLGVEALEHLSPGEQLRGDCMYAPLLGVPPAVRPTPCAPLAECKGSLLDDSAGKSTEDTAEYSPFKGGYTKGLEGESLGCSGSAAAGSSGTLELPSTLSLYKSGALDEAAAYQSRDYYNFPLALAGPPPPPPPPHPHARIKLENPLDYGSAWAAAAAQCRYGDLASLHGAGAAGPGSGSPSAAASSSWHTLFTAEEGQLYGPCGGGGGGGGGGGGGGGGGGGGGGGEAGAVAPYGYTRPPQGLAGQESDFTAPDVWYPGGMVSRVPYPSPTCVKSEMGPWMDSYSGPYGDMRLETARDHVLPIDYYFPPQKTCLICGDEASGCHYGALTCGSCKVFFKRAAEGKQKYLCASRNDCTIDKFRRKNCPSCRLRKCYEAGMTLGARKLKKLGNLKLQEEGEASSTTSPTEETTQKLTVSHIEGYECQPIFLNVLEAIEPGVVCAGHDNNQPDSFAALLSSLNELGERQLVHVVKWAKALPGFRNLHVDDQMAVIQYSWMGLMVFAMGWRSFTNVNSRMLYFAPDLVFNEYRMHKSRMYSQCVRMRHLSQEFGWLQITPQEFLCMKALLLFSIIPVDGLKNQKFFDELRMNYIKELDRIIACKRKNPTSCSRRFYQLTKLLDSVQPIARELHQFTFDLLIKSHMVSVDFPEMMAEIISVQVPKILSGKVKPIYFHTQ
Procedure, shortened: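 Assay run at Cerep. Binding of [³H]methyltrienolone to cytosolic androgen receptor from LNCaP cells.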

[1] = Cmax in Sprague-Dawley rat at 10 mg/kg, po by LC/MS/MS analysis; assay type: ADME, organism-based; design: dose 10 mg/kg, route oral; settings: in vivo
Procedure, shortened: (§1)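 Male Sprague–Dawley rats dosed orally (n = 4). Jugular vein blood sampled at 0.25, 0.5, 1, 2, 4, 6 and 24 h into heparin, plasma obtained by centrifugation. Concentrations determined by LC/MS/MS.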

[2] = Tmax in Sprague-Dawley rat at 10 mg/kg, po by LC/MS/MS analysis; assay type: ADME, organism-based; settings: in vivo; procedure, shortened: as §1
[3] = AUC (0 to t) in Sprague-Dawley rat at 1 mg/kg, iv by LC/MS/MS analysis; assay type: ADME, organism-based; settings: in vivo
Procedure, shortened: (§2)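 Single intravenous dose to male Sprague–Dawley rats (n = 4). Jugular vein blood drawn at 0.05, 0.25, 0.5, 1, 2, 4, 8 and 24 h, heparin anticoagulant, plasma separated by centrifugation. Plasma drug level measured by LC/MS/MS.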

[4] = Half life in Sprague-Dawley rat at 1 mg/kg, iv by LC/MS/MS analysis; assay type: ADME, organism-based; settings: in vivo; procedure, shortened: as §2
[5] = Half life in Sprague-Dawley rat at 10 mg/kg, po by LC/MS/MS analysis; assay type: ADME, organism-based; settings: in vivo; procedure, shortened: as §1
[6] = AUC (0 to infinity) in Sprague-Dawley rat at 10 mg/kg, po by LC/MS/MS analysis; assay type: ADME, organism-based; design: dose 10 mg/kg, time infinity, route oral; settings: in vivo; procedure, shortened: as §1
[7] = Total clearance in Sprague-Dawley rat at 1 mg/kg, iv by LC/MS/MS analysis; assay type: ADME, organism-based; settings: in vivo; procedure, shortened: as §2
[8] = Volume of distribution at steady state in Sprague-Dawley rat at 1 mg/kg, iv by LC/MS/MS analysis; assay type: ADME, organism-based; settings: in vivo, read-out: Vdss; procedure, shortened: as §2
[9] = Oral bioavailability (0 to infinity) in Sprague-Dawley rat at 10 mg/kg by LC/MS/MS analysis; assay type: ADME, organism-based; settings: in vivo
Procedure, shortened: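 Bioavailability from paired studies in male Sprague–Dawley rats: 1 mg/kg i.v. and 10 mg/kg p.o. (n = 4 each). Jugular vein heparinized plasma sampled up to 24 h, quantified by LC/MS/MS.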

Rattus norvegicus [10] = experiment: Antidepressant-like activity in Wistar rat assessed as immobility time at 10 mg/kg, po administered at 1, 5, 23.5 hrs prior to testing measured for 5 mins by forced swimming test (reference value: 211.3 to 232.2 secs); assay type: functional
Rattus norvegicus [11] = experiment: Antidepressant-like activity in Wistar rat assessed as decrease in immobility time at 30 mg/kg, po administered at 1, 5, 23.5 hrs prior to testing measured for 5 mins by forced swimming test relative to vehicle-treated control; assay type: functional; design: scale not given: the % may be the effect or the level left
Rattus norvegicus [12] = experiment: Antidepressant-like activity in Wistar rat assessed as decrease in immobility time at 100 mg/kg, po administered at 1, 5, 23.5 hrs prior to testing measured for 5 mins by forced swimming test relative to vehicle-treated control; assay type: functional; design: scale not given: the % may be the effect or the level left

Structure (SMILES): Cc1noc(C)c1-c1cc2c(c3c1CCC3)NC(C)(C)C(=O)C2(C)C
- Ki (Progesterone receptor): 1480 nM
- Ki (Androgen receptor): > 2300 nM
- Cmax [1]: 273 ng/mL
- Tmax [2]: 3.5 h
- AUC(0-t) [3]: 410 ng·h/mL
- half-life [4]: 3.2 h
- half-life [5]: 4.6 h
- AUC(0-inf) [6]: 2720 ng·h/mL
- clearance [7]: 37.1 mL/min/kg
- Vd [8]: 6.13 L/kg
- bioavailability [9]: 59%
- Time (Rattus norvegicus [10]): 206.8 s
- Activity (Rattus norvegicus [11]): 75.9%
- Activity (Rattus norvegicus [12]): 80.7%
